MEKK2 WT-MEK5 = raises or lowers MEK5 binding to wildtype human MEKK2 PB1 domain. Q9Y2U5. bead flow cytometry, Alexa488-MEK5 binding to MEKK2 WT; actives lie on both sides. binding response (% of control), % at 10 µM. 290,000 compounds, 1.1% hits. AID 1531; in the data active = binding response below about 67% or above about 130%
MEKK2mut PB1 HTS = signal of MEK5 binding to mutant human MEKK2 PB1 domain; percent response, % at 10 µM; 290,000 compounds, 0.35% hits; bead flow cytometry, Alexa488-MEK5 binding to MEKK2 mutant; in the data active = percent response above about 24%, passing the limit was not always enough
Hep lipid drop = modulators of hepatic lipid droplet formation | AML12 mouse hepatocytes, oleate lipid droplets, BODIPY imaging | inhibition, % at 6.5 µM | 240,000 compounds, 0.4% hits | AID 1656;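 active = lipid droplet intensity inhibited by at least 50%, with more than 500 cells counted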
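Test system: AML12 mouse liver cells; schedule: overnight exposure; technique: high-content imaging of BODIPY-stained droplets and DAPI nuclei; read-out: % inhibition of corrected integrated BODIPY droplet signal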
MEKK3 PB1 HTS = MEKK3-MEK5 PB1 interaction, increase or decrease. Q99759. bead-based flow cytometry, Alexa488-MEK5 binding to MEKK3; actives lie on both sides; 0 = blocked by unlabeled MEK5, 100 = vehicle. binding response (% of control), % at 10 µM. 290,000 compounds, 1.4% hits. AID 1529;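 active = binding response more than 3 SD above or below the average of its plate-row segment, actives on both sides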;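 also: Alexa488 bead fluorescence after subtracting the streptavidin-only scavenger bead signal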
Target sequence (Q99759 whole entry, looked up): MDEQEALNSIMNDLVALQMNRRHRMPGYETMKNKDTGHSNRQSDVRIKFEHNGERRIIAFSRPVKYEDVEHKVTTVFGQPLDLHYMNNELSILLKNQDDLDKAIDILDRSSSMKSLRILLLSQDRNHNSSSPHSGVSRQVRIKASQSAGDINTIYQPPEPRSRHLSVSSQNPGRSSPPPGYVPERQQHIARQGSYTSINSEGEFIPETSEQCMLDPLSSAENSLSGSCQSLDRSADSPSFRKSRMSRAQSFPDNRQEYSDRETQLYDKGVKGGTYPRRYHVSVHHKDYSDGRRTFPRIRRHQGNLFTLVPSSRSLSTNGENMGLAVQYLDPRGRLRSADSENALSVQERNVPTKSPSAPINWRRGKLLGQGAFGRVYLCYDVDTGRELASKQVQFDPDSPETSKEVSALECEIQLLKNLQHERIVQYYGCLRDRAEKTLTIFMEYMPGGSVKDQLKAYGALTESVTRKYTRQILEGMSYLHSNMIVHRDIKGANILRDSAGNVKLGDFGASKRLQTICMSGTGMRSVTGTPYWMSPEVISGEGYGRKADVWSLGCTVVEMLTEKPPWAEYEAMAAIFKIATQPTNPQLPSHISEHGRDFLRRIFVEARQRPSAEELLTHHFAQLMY
MEKK2wt confirm = raises or lowers MEK5 binding to wildtype human MEKK2, retest; shares compounds with MEKK3 PB1 HTS; bead flow cytometry, Alexa488-MEK5 binding to MEKK2 WT; actives lie on both sides; binding response (% of control), % at 10 µM; 5,900 compounds, 2.4% hits; AID 1892; in the data active = binding response below about 16% or above about 210%; inactive = in between
MEKK2mut-MEK5 = signal of MEK5 binding to mutant human MEKK2, retest | bead flow cytometry, Alexa488-MEK5 binding to MEKK2 mutant | 5,900 compounds, 2% hits | percent response, % at 10 µM | shares compounds with MEKK3 PB1 HTS; in the data active = percent response mostly above about 71%, no sharp cut-off; inactive = mostly below about 38%;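 also: higher means compound restores mutant binding toward wildtype level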
MEKK3-MEK5 inh = MEKK3-MEK5 PB1 inhibition, single concentration confirmation. shares compounds with MEKK3 PB1 HTS. bead flow cytometry, Alexa488-MEK5 binding to MEKK3; active compounds read low. binding response (% of control), % at 10 µM. 5,900 compounds, 1.8% hits. AID 1894;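 active = binding response below 72% of control, or above a set upper limit, though filed actives all read lower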;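 also: 100% = DMSO only wells and 0% = binding blocked by excess unlabeled MEK5; lower values mean stronger disruption of MEK5 binding to MEKK3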
Numbers without * were called inactive; [ ] = remark or other dose. Hits are enriched below; roughly 2.6% of the tested compounds scored in any of these assays.

Screening CCN1c2ccccc2-c2nc3ccccc3n2C1c1cccs1 (stereo not drawn) returned MEKK2 WT-MEK5 0.0*[inhibitor], MEKK2mut PB1 HTS -5, Hep lipid drop -3, MEKK3 PB1 HTS 0.0*[inhibitor], MEKK2wt confirm 104, MEKK2mut-MEK5 0 and MEKK3-MEK5 inh 105.
For O=C1N(Cc2cccc(Cl)c2)C[C@@H]2C[C@@H](c3c[nH]c4ccccc34)N3CCC[C@@]123 the results were MEKK2mut PB1 HTS 22, Hep lipid drop -17, MEKK3 PB1 HTS 63*[inhibitor], MEKK2wt confirm 84, MEKK2mut-MEK5 -10 and MEKK3-MEK5 inh 72.
Screening CCOCC(=O)Nc1ccc(C)c(Cl)c1 returned MEKK2 WT-MEK5 85, MEKK2mut PB1 HTS -6, Hep lipid drop 12, MEKK3 PB1 HTS 77*[inhibitor], MEKK2wt confirm 104, MEKK2mut-MEK5 7 and MEKK3-MEK5 inh 103.
For Cc1cc(C)c(NC(=O)c2ccc(CNS(=O)(=O)c3cc(C(F)(F)F)ccc3Cl)cc2)c(C)c1 the results were MEKK2 WT-MEK5 104, MEKK2mut PB1 HTS 1, Hep lipid drop -1, MEKK3 PB1 HTS 130*, MEKK2wt confirm 96, MEKK2mut-MEK5 0 and MEKK3-MEK5 inh 99.
O=C(CSc1nnc(-c2ccco2)o1)N1CCOCC1 was read as MEKK2 WT-MEK5 101, MEKK2mut PB1 HTS 4, Hep lipid drop -1 and MEKK3 PB1 HTS 103.
Screening N#Cc1cccc(CN2CCC(=O)N([C@H](CO)Cc3ccccc3)CC2)c1 returned MEKK2 WT-MEK5 107, MEKK2mut PB1 HTS 4, Hep lipid drop -17 and MEKK3 PB1 HTS 102.
For Cc1cccc(C)c1OCC(O)CN1CCC(CN2C(=O)c3cccc4cccc(c34)C2=O)CC1 (stereo not drawn) the results were MEKK2 WT-MEK5 150*, MEKK2mut PB1 HTS 20, Hep lipid drop 6, MEKK3 PB1 HTS 97, MEKK2wt confirm 134, MEKK2mut-MEK5 48 and MEKK3-MEK5 inh 104.
Cc1ccc(N(C)C(=O)C2CCCN2S(=O)(=O)c2ccc3c(c2)n(C)c(=O)c(=O)n3C)cc1 (stereo not drawn) was read as MEKK2 WT-MEK5 71, MEKK2mut PB1 HTS -17, Hep lipid drop -10, MEKK3 PB1 HTS 57*[inhibitor], MEKK2wt confirm 101, MEKK2mut-MEK5 4 and MEKK3-MEK5 inh 103.
O=C(Cn1c2c(c(=O)n3ncnc13)CCC2)N/N=C/c1ccc(Cl)cc1 was read as MEKK2 WT-MEK5 54, MEKK2mut PB1 HTS -19, Hep lipid drop 1, MEKK3 PB1 HTS 48*[inhibitor], MEKK2wt confirm 97, MEKK2mut-MEK5 -2 and MEKK3-MEK5 inh 97.
For CCN(CC(=O)NCc1ccc(Cl)cc1)C(=O)CN1C(=O)NC(C)(c2ccccc2)C1=O (stereo not drawn) the results were MEKK2 WT-MEK5 99, MEKK2mut PB1 HTS 1, Hep lipid drop 0 and MEKK3 PB1 HTS 99.
Cc1ccc(C(=O)Nc2ccc(Br)c(C(F)(F)F)c2)cc1 was read as MEKK2 WT-MEK5 170*, MEKK2mut PB1 HTS 31, MEKK3 PB1 HTS 105, MEKK2wt confirm 105, MEKK2mut-MEK5 1 and MEKK3-MEK5 inh 105.
Screening C[N+](C)(C)C(Cc1c[nH]c2ccccc12)C(=O)[O-] (stereo not drawn) returned MEKK2 WT-MEK5 103, MEKK2mut PB1 HTS 5, Hep lipid drop 5 and MEKK3 PB1 HTS 109.
`C=CCC(C(=O)OC)(C(=O)OC)c1ccccc1[N+](=O)[O-]` gave MEKK2 WT-MEK5 106, MEKK2mut PB1 HTS 6, Hep lipid drop 3 and MEKK3 PB1 HTS 105.
Screening Cc1ccc(S(=O)(=O)N(C)C)cc1-n1c(SCC(=O)Nc2ccc(F)c(F)c2F)nc2ccccc2c1=O returned MEKK2 WT-MEK5 106, MEKK2mut PB1 HTS 1, Hep lipid drop -29, MEKK3 PB1 HTS 148*, MEKK2wt confirm 97, MEKK2mut-MEK5 -4 and MEKK3-MEK5 inh 104.
NC(N)=N/N=C/c1ccc(Cl)c(Cl)c1 was read as MEKK2 WT-MEK5 124, MEKK2mut PB1 HTS 17, Hep lipid drop -7 and MEKK3 PB1 HTS 104.
